A selection: hits, their analogues and other compounds. The true share with any hit is near 2%.
S100A4 MyoIIA: inhibitors of human S100A4 binding to myosin IIA peptide | inhibition, % at 10.7 µM | S100A4/TAMRA-MyoIIA peptide fluorescence polarization | actives 0.14% (n = 360,000);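 active = mean inhibition of at least 70% across replicates, with every replicate also reaching that level; inconclusive = mean inhibition reaches 70% but some replicates fall short; inactive = mean inhibition below 70%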
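Compound dosing: one dose per compound; test system: human S100A4 monomer with TAMRA-labelled myosin IIA peptide; probe or stimulus: TAMRA-labelled myosin IIA heavy-chain peptide probe, 5 nM; medium: HEPES buffer with Ca2+, pH 7.2; schedule: 5 min incubation before reading; benchmarks: neutral control DMSO, positive control TFP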
E-selectin induc: E-selectin induction on HUVECs. P16581. HUVEC E-selectin immunofluorescence imaging; normalized: neutral wells 0, TNF-alpha wells 100. activation, % at 7.58 µM. actives 0.37% (n = 260,000);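 active = mean E-selectin-positive cell signal at least 10% of the positive control, reached in at least 60% of replicates, without over 20% cell loss; inconclusive = no rule given, readout overlaps actives, possibly toxicity-flagged; inactive = the rest, including those meeting only one limit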
Target sequence (P16581 whole entry, looked up): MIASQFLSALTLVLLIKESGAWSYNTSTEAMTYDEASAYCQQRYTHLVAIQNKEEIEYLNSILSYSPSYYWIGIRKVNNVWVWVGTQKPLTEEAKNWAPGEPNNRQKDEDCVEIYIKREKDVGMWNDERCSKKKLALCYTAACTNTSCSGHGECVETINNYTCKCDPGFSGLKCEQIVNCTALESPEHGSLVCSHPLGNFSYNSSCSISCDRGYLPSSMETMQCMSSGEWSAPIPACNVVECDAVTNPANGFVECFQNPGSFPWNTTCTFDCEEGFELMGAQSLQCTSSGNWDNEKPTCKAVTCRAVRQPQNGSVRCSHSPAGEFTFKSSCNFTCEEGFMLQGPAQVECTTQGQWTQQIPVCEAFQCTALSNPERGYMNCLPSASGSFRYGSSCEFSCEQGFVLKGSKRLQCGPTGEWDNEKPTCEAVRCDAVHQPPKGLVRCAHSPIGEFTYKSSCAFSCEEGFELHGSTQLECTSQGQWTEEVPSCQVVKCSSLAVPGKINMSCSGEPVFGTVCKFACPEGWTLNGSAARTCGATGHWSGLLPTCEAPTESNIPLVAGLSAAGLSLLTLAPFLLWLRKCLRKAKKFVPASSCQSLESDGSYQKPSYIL
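Read-out: % PE-positive cells | Test system: HUVEC | Doses: One compound dose added by pin transfer | Buffer or medium: EGM-2 over gelatin coat | Signal: Immunofluorescence imaging | Benchmarks: TNF-alpha, DMSO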
Xi reactivation: reactivates the inactive X chromosome in mouse fibroblasts | XiGFP mouse fibroblasts, % GFP-positive cells imaging, 3 d; cells co-treated with 5-aza-dC sensitizer; scaled so ellipticine positive control = 100% | activation, % at 7.58 µM | actives 0.055% (n = 360,000);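 active = mean normalized replicate activation at least 10% and every replicate at or above 10%; inconclusive = only one of the two criteria met; inactive = mean below 10% and not all replicates reach 10%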;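 also: 0% = median of on-plate neutral control wells and 100% = ellipticine 6 µM median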
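Assay system: SV40-immortalized XiGFP fibroblast cells, line 68-5-11; buffer or medium: DMEM plus 5-aza-dC sensitizer; compound: one concentration, pinned; timing: compounds 3 days, fix/stain 15 min at room temperature; benchmarks: positive control ellipticine, 6 µM final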
DENV2 CPE rescue: DENV2-induced cell death inhibition | DENV2-infected cells, cytopathic effect rescue, plate reader | AID 651640 | CPE inhibition, % at 9.99 µM | actives 1.7% (n = 350,000); in the data active = CPE inhibition above about 20%, passing the limit was not always enough; inconclusive = no clear call, values can overlap the other calls; tested in BHK-21 cells;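 also: 0% = median of neutral control wells and 100% = median of positive control wells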
Starred values were filed as active, the others as inactive; ? = inconclusive; . = no result shown.

SMILES | S100A4 MyoIIA | E-selectin induc | Xi reactivation | DENV2 CPE rescue
Clc1ccccc1OCCn1nnc2ccccc21 | -2 | 0 | 0 | 0
CC(=O)N[C@H]1CC[C@@H](CCNC(=O)C2CCCC2)O[C@@H]1CO | 10 | 0 | 0 | 27*
COc1cc(OC)c2c(c1)OC(c1ccc(OC)c(OC)c1)C(O)C2=O (stereo not drawn) | -2 | . | 1 | 32*
O=C(OCc1c(F)cccc1Cl)c1cc([N+](=O)[O-])ccc1N1CCOCC1 | -1 | -2 | -1 | 68*
COc1ccc(C#Cc2ccc([C@@H]3[C@@H](CO)N4CCCCN(C(=O)Nc5ccc(F)cc5)C[C@@H]34)cc2)cc1 | 102* | -1 | 0 | -12
COc1ccc(C#Cc2ccc([C@@H]3[C@@H](CO)N4CCCCN(C(=O)Nc5ccc(F)cc5)C[C@H]34)cc2)cc1 | -10 | -1 | 0 | -13
C=CC(=O)NCCCc1cc(C(C)(C)C)c(O)c(C(C)(C)C)c1 | 4 | 0 | 0 | 0
C[C@H](CO)N1C[C@H](C)[C@@H](CN(C)C(=O)Nc2cccc3ccccc23)Oc2ccc(NC(=O)Cc3cn(C)c4ccccc34)cc2CC1=O | -1 | 0 | 0 | 9
COc1ccc(S(=O)(=O)N2CC3(CN(C(=O)CN(C)C)[C@H](CO)c4c3c3ccc(OC)cc3n4C)C2)cc1 | 2 | 0 | 0 | 102*
C[C@@H]1CN([C@H](C)CO)C(=O)c2cccc(NC(=O)C3CCCCC3)c2O[C@@H]1CN(C)Cc1ccc(Oc2ccccc2)cc1 | 143* | 0 | 0 | 2
O=C(Nc1cccc(Cl)c1)c1csc([C@@H]2C[C@H](O)[C@@H](CO)O2)n1 | 4 | 0 | 0 | 36*
COc1ccc2[nH]c3c(c2c1)CCN1C(=O)N([C@@H](C)C(=O)NC2CCCCC2C)C(=O)[C@]31C (stereo partly drawn) | -9 | . | . | 48*
CC(=O)Nc1cccc(-c2cc(NC=O)c3ncc(-c4ccc(C(C)=O)cc4)n3c2)c1 | 5 | 0 | 0 | 34*
COc1ccc(C(=O)N2CCC2(C)C(=O)O)cc1F (stereo not drawn) | -3 | 0 | 0 | 79*
O=C1CCc2cc(S(=O)(=O)N3CCCCC3)cc3c2N1CC3 | 0 | 0 | 0 | 3
C[C@H](O)[C@@H]1CN2CCc3c([nH]c4ccccc34)[C@@H]2C[C@@H]1N(C)Cc1cc(Cl)cc(Cl)c1 | 9 | 15 | 0 | 3
COc1ccc(-c2ccccc2)cc1NC(=O)c1cccs1 | -8 | . | 0 | 49*
C#CCOCCOCCOCCNc1nc(N2CCN(C(=O)[C@H](CCCN=C(N)N)n3cc(C(N)[C@@H](C)CC)nn3)CC2)nc(N2CCN(C(=O)[C@H](CC(N)=O)n3cc([C@@H](N)C(C)C)nn3)CC2)n1 (stereo partly drawn) | 7 | 0 | 0 | 37*
CC(C)NC(=O)Nc1ccc2c(c1)CC(=O)N([C@@H](C)CO)C[C@@H](C)[C@@H](CN(C)Cc1ccc(-c3ccccc3)cc1)O2 | 5 | . | -2 | 5
COc1ccccc1C(=O)Nc1ccc2c(c1)C(=O)N(C)C[C@@H](OC)[C@H](C)CN[C@@H](C)CO2 | 7 | 0 | 0 | 3
CN1\C(=C/C=C/C=C/C=[N+](C)C)C(C)(C)c2ccccc21 | 3 | 188* | 0 | 3
c1ccc(Nc2c(-c3ccco3)nc3ccccn23)cc1 | . | -1 | 0 | .
CC(C)c1nc(SCC(=O)N2c3ccccc3CC2C)c2ccccc2n1 (stereo not drawn) | 0 | . | . | -3
C[C@H](CO)N1C[C@H](C)[C@H](CN(C)C(=O)Nc2ccc(F)cc2)OCCCC[C@H](C)Oc2ccc(NC(=O)c3ccccc3)cc2C1=O | 0 | 1 | 0 | 84*
C[C@@H]1CN([C@@H](C)CO)C(=O)c2cc(NC(=O)Nc3cccc4ccccc34)ccc2O[C@@H](C)CCCCO[C@@H]1CN(C)S(=O)(=O)c1ccc(F)cc1 | -13 | 0 | 0 | 21*
SMILES | S100A4 MyoIIA | E-selectin induc | Xi reactivation | DENV2 CPE rescue
C=CCOc1c(Br)cc(CNc2ccc(NC(=O)C(C)C)cc2)cc1OCC | 0 | . | 0 | -3
C[C@H]1CCCCO[C@@H](CN(C)C(=O)Nc2ccc(C(F)(F)F)cc2)[C@@H](C)CN([C@@H](C)CO)C(=O)c2cc(NS(=O)(=O)c3ccc(F)cc3)ccc2O1 | 7 | . | 0 | 76*
O=C(Nc1ccccc1)N1C[C@@H]2[C@H](c3ccccc31)[C@@H](CO)N2Cc1ccccc1 | -4 | 0 | 0 | 45*
Cc1noc(C)c1S(=O)(=O)Nc1ccc2c(c1)C(=O)N([C@H](C)CO)C[C@H](C)[C@@H](CN(C)Cc1ccc(C(=O)O)cc1)OCCCC[C@H](C)O2 | -1 | 0 | 0 | -3
CCn1c(=O)c2cc(C(=O)NCCCOC)sc2c2ccccc21 | -21 | 53* | 0 | 4
CC(C)(C)CN1C(=O)C(=O)NC[C@@H]1CCCCN | 0 | 1 | 0 | 136*
O=C1ON=C(c2ccccc2)/C1=C\c1ccco1 | -13 | 0 | 0 | ?
O=C(Nc1nnc(SCC(=O)N2CCOCC2)s1)c1ccccc1Cl | -4 | . | . | -3
Cc1cc(C)c(C(=O)NC2CCCc3c2cnn3-c2ccc(C)c(C)c2)c(=O)[nH]1 (stereo not drawn) | 0 | 0 | 0 | 106*
C[C@H](CO)N1C[C@H](C)[C@H](CN(C)Cc2ccc3c(c2)OCO3)Oc2ccc(NC(=O)Cc3cn(C)c4ccccc34)cc2C1=O | 20 | 43* | 0 | -3
Cc1ccc(S(=O)(=O)Nc2ccc3c(c2)C(=O)N([C@@H](C)CO)C[C@H](C)[C@H](CN(C)Cc2ccc(C(=O)Nc4ccccc4N)cc2)O3)cc1 | -2 | 4 | 1 | -7
COCCNC(=O)COc1coc(CN2CCN(Cc3ccccc3)CC2)cc1=O | 1 | 1 | 0 | -2
COCCNC(=O)CN(C(=O)CCC(=O)Nc1nccs1)c1ccc2c(c1)OCO2 | -3 | . | 0 | -9
CC1=[N+](C)c2c(ccc3cccnc23)C1(C)C | 159* | 196* | ? | 2
O=C(Nc1ccc(F)cc1)N1CCCCN2[C@@H](CO)[C@@H](c3ccc(C#Cc4ccccc4)cc3)[C@@H]2C1 | 23 | 0 | 0 | -14
C[C@@H]1CN([C@H](C)CO)C(=O)c2cccc(NS(C)(=O)=O)c2O[C@H]1CN(C)Cc1ccncc1 | 5 | 125* | 0 | -2
COc1ccc(OC)c(-c2nnc3n2N=C(c2ccc(OC)c(OC4CCCC4)c2)CS3)c1 | -26 | 0 | 1 | -8
CCOc1ccc(N)c(SSc2cc(OCC)ccc2N)c1 | -4 | 0 | 0 | -5
C[C@@H]1CCCCO[C@H](CN(C)Cc2ccc(Cl)c(Cl)c2)[C@@H](C)CN([C@@H](C)CO)C(=O)c2cc(NS(=O)(=O)c3ccc(F)cc3)ccc2O1 | 1 | 0 | 0 | 31*
CC(C)(O)c1cc2ccccc2c(=O)o1 | -2 | 0 | 0 | -9
